In ChEMBL document CHEMBL1649328, “Assessment of pandemic and seasonal influenza A (H1N1) virus susceptibility to neuraminidase inhibitors in three enzyme activity inhibition assays” (Antimicrob Agents Chemother, 2010):
pIC50: −log10 of the molar value.

Assays:
Type in all cases: functional, organism-based
Influenza A virus [1] = experiment: Antiviral activity against influenza A (A/Washington/29/2009 (H1N1)) virus harboring neuraminidase H275Y mutant after 16 to 18 hrs by fetuin substrate based colorimetric assay
Outline: (§1)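 Colorimetric NA inhibition with fetuin substrate. Virus was diluted in NA-Star buffer (26 mM MES, 4 mM CaCl2, pH 6.0) to give OD549 of 0.4–0.8 after 18 h. It was preincubated with ten half-log inhibitor dilutions (0.03–1,000 nM final) for 1 h at 37°C, then with fetuin (5.5 mg/ml final) for 16–18 h at 37°C. Released sialic acid was read at 549 nm after periodate/TBA reaction and butanol extraction. IC50 came from a Vmax·[1−x/(K+x)] fit, mean of ≥2 experiments.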

Influenza A virus [2] = experiment: Antiviral activity against influenza A (A/Hong Kong/2369/2009 (H1N1)) virus harboring neuraminidase H275Y mutant after 30 mins by MUNANA substrate based fluorometric assay
Outline: (§2)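 Fluorometric NA inhibition with MUNANA (100 μM final). Titrated virus in NA-Star buffer (26 mM MES, 4 mM CaCl2, pH 6.0) was preincubated with ten half-log inhibitor dilutions (0.03–1,000 nM final) for 30 min at 37°C, then with substrate for 30 min at 37°C. The reaction was stopped with 0.1 M glycine in 25% ethanol, pH 10.7, and 4-methylumbelliferone was read at ex 365/em 450 nm. IC50 came from a Vmax·[1−x/(K+x)] fit, mean of ≥3 experiments.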

Influenza A virus [3] = experiment: Antiviral activity against influenza A (A/North Carolina/01/2009 (H1N1)) virus harboring neuraminidase H275Y mutant after 16 to 18 hrs by fetuin substrate based colorimetric assay; outline: as §1
Influenza A virus [4] = experiment: Antiviral activity against influenza A (A/Singapore/57/2009 (H1N1)) virus harboring neuraminidase H275Y mutant after 30 mins by NA-star substrate based chemiluminescent assay
Outline: (§3)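 Titrated virus in NA-Star buffer (26 mM MES, 4 mM CaCl2, pH 6.0) was preincubated with ten half-log inhibitor dilutions (0.03–1,000 nM final) for 30 min at 37°C, then with substrate for 30 min at room temperature. Accelerator solution was added and luminescence read for 0.1 s. IC50 came from a Vmax·[1−x/(K+x)] fit, mean of ≥3 experiments.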

Influenza A virus [5] = experiment: Antiviral activity against influenza A (A/Montana/02/2009 (H1N1)) virus harboring neuraminidase H275Y mutant after 16 to 18 hrs by fetuin substrate based colorimetric assay; outline: as §1
Influenza A virus [6] = experiment: Antiviral activity against influenza A (A/Osaka/180/2009 (H1N1)) virus harboring neuraminidase H275Y mutant after 30 mins by NA-star substrate based chemiluminescent assay; outline: as §3
Influenza A virus [7] = experiment: Antiviral activity against influenza A (A/Montana/02/2009 (H1N1)) virus harboring neuraminidase H275Y mutant after 30 mins by NA-star substrate based chemiluminescent assay; outline: as §3
Influenza A virus [8] = experiment: Antiviral activity against influenza A (A/Hong Kong/2369/2009 (H1N1)) virus harboring neuraminidase H275Y mutant after 16 to 18 hrs by fetuin substrate based colorimetric assay; outline: as §1
Influenza A virus [9] = experiment: Antiviral activity against influenza A (A/Osaka/180/2009 (H1N1)) virus harboring neuraminidase H275Y mutant after 16 to 18 hrs by fetuin substrate based colorimetric assay; outline: as §1
Influenza A virus [10] = experiment: Antiviral activity against influenza A (A/North Carolina/01/2009 (H1N1)) virus harboring neuraminidase H275Y mutant after 30 mins by NA-star substrate based chemiluminescent assay; outline: as §3
Influenza A virus [11] = experiment: Antiviral activity against influenza A (A/Washington/29/2009 (H1N1)) virus harboring neuraminidase H275Y mutant after 30 mins by MUNANA substrate based fluorometric assay; outline: as §2
Influenza A virus [12] = experiment: Antiviral activity against influenza A (A/Osaka/180/2009 (H1N1)) virus harboring neuraminidase H275Y mutant after 30 mins by MUNANA substrate based fluorometric assay; outline: as §2
Influenza A virus [13] = experiment: Antiviral activity against influenza A (A/Singapore/57/2009 (H1N1)) virus harboring neuraminidase H275Y mutant after 30 mins by MUNANA substrate based fluorometric assay; outline: as §2
Influenza A virus [14] = experiment: Antiviral activity against influenza A (A/North Carolina/01/2009 (H1N1)) virus harboring neuraminidase H275Y mutant after 30 mins by MUNANA substrate based fluorometric assay; outline: as §2
Influenza A virus [15] = experiment: Antiviral activity against influenza A (A/Hong Kong/2369/2009 (H1N1)) virus harboring neuraminidase H275Y mutant after 30 mins by NA-star substrate based chemiluminescent assay; outline: as §3
Influenza A virus [16] = experiment: Antiviral activity against influenza A (A/Montana/02/2009 (H1N1)) virus harboring neuraminidase H275Y mutant after 30 mins by MUNANA substrate based fluorometric assay; outline: as §2
Influenza A virus [17] = experiment: Antiviral activity against influenza A (A/Washington/29/2009 (H1N1)) virus harboring neuraminidase H275Y mutant after 30 mins by NA-star substrate based chemiluminescent assay; outline: as §3
Influenza A virus [18] = experiment: Antiviral activity against influenza A (A/Singapore/57/2009 (H1N1)) virus harboring neuraminidase H275Y mutant after 16 to 18 hrs by fetuin substrate based colorimetric assay; outline: as §1

Structure (SMILES) | pIC50 (Influenza A virus [1]) | pIC50 (Influenza A virus [2]) | pIC50 (Influenza A virus [3]) | pIC50 (Influenza A virus [4]) | pIC50 (Influenza A virus [5]) | pIC50 (Influenza A virus [6]) | pIC50 (Influenza A virus [7]) | pIC50 (Influenza A virus [8]) | pIC50 (Influenza A virus [9]) | pIC50 (Influenza A virus [10]) | pIC50 (Influenza A virus [11]) | pIC50 (Influenza A virus [12]) | pIC50 (Influenza A virus [13]) | pIC50 (Influenza A virus [14]) | pIC50 (Influenza A virus [15]) | pIC50 (Influenza A virus [16]) | pIC50 (Influenza A virus [17]) | pIC50 (Influenza A virus [18])
CO[C@@H]([C@@H]1OC(C(=O)O)=C[C@H](NC(=N)N)[C@H]1NC(C)=O)[C@H](O)CO [LANINAMIVIR] | 8.67 | 8.97 | 9.05 | 9.13 | 9.09 | 9.32 | 9.47 | 8.67 | 8.48 | 9.47 | 8.92 | 8.84 | 9.06 | 9.04 | 9.11 | 8.98 | 9.09 | 8.95
CC(=O)N[C@H]1[C@H]([C@H](O)[C@H](O)CO)OC(C(=O)O)=C[C@@H]1NC(=N)N [ZANAMIVIR] | 8.58 | 8.99 | 8.71 | 9.40 | 8.62 | 9.46 | 9.38 | 8.44 | 8.50 | 9.38 | 9.08 | 8.89 | 9.00 | 8.94 | 9.37 | 8.94 | 9.29 | 8.55
